This is an account of results in ChEMBL document CHEMBL1147141, “Potent nonpeptide antagonists of the bradykinin B1 receptor: structure-activity relationship studies with novel diaminochroman carboxamides” (J Med Chem, 2007).

For data set [1], the target named is T1, B1 bradykinin receptor (Rattus norvegicus, UniProt P97583).
T1 sequence (P97583 whole entry): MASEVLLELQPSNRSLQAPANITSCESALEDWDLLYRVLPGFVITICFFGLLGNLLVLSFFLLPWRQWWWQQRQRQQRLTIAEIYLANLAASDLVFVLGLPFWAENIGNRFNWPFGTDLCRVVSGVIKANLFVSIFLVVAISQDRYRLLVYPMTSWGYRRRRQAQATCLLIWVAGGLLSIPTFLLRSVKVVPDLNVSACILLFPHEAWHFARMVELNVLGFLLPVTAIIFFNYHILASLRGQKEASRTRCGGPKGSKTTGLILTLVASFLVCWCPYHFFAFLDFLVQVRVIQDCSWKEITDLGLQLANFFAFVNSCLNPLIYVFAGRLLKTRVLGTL
The data set can be described thus: Antagonist activity at rat bradykinin B1 receptor. The data set is classed as functional.

The nature of data set [2]: Volume of distribution at steady state in Sprague-Dawley rat at 1 mg/kg, iv. It is filed as ADME, organism-based. On the set-up: dose 1 mg/kg, route intravenous. The conditions noted are these: in vivo, read-out: Vss. The essentials:
(§1)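 Male Sprague-Dawley rats (225-280 g) with femoral and jugular vein cannulae were fasted overnight. They received an i.v. bolus of 1 mg/kg in 100% DMSO, prepared on the dosing day, n = 3. Blood was drawn via jugular cannula over 6 or 8 h into heparin. Plasma was acetonitrile-precipitated and measured by LC-MS/MS (positive MRM). Parameters were noncompartmental and reported with SEM.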

Data set [3] concerns Oryctolagus cuniculus. In words: Reduction of DAK10-induced hypotension in subcutaneously dosed New Zealand rabbit blood pressure model. It is filed as functional, organism-based. The essentials: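 New Zealand white rabbits (2.0-3.0 kg, n = 1/dose) were given LPS 25 µg/kg i.v. 5 h before the study to induce B1 receptors. Under anesthesia, both carotids were catheterized to record mean arterial pressure and to give DAK. Baseline was set by two i.v. bolus injections of 1 µg DAK. Antagonist was then given s.c. (1, 2, 4, 10 or 20 mpk). At 30 and 75 min, blood was drawn for plasma levels and the DAK response was re-measured, expressed as % hypotensive response.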

Data set [4] relates to Oryctolagus cuniculus. The data set can be described thus: Antinociceptive effect in subcutaneously dosed New Zealand rabbit assessed as reversal of carrageenan-induced hyperalgesia administered 2 hrs after carrageenan challenge. The data set is classed as functional, organism-based. The method in brief: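 Male New Zealand white rabbits (500-700 g), right hind paw injected with lambda carrageenan (3% in saline, 200 µL). Three punctate mechanical withdrawal readings were taken before and at 3 h post-carrageenan. Antagonist was given s.c. at 1 mL/kg, at 2 h (20% Captisol vehicle) or 2.5 h (PBS vehicle, peptide) post-carrageenan. Post minus pre threshold gave a difference score, converted to %MPE with the vehicle group as Emin and 0 as Emax. Analysed by one-factor ANOVA and Dunnett's test.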

Data set [5] can be described thus: Half life in Sprague-Dawley rat at 1 mg/kg, iv. Set-up: dose 1 mg/kg, route intravenous. The conditions noted are these: in vivo. It is filed as ADME, organism-based. The essentials: as §1
Data set [6] concerns the target T2, B1 bradykinin receptor (Oryctolagus cuniculus, UniProt P48748).
T2 sequence (P48748 whole entry): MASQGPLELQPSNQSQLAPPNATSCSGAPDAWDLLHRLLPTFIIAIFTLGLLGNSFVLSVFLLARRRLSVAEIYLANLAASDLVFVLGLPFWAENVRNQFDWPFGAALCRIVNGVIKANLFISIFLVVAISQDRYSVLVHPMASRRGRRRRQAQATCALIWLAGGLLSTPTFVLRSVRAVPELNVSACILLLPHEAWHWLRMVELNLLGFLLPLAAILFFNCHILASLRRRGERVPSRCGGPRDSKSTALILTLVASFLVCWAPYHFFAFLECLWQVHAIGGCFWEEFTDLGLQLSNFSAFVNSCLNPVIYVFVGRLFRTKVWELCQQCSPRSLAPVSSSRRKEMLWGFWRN
In words: Antagonist activity at rabbit bradykinin B1 receptor. The data set is classed as functional.

The nature of data set [7]: Oral bioavailability in Sprague-Dawley rat at 10 mg/kg, po. It is filed as ADME, organism-based. The conditions noted are these: in vivo. The essentials: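 Male Sprague-Dawley rats (225-280 g), cannulated and fasted overnight, were dosed by oral gavage at 10 mg/kg in 1% Tween 80, 2% HPMC, prepared 24-48 h before dosing, n = 3. Jugular blood was sampled over 6 or 8 h. Plasma was analysed by LC-MS/MS and parameters derived noncompartmentally.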

Data set [8] is described as follows: Metabolic stability in rat liver microsomes. It is filed as ADME, Microsome. The following applies: read-out: Stability. (In general: Microsomes from liver hold many membrane-bound enzymes, among them those of drug oxidation.)
Data set [9] can be described thus: Clearance in Sprague-Dawley rat at 1 mg/kg, iv. On the set-up: dose 1 mg/kg, route intravenous. The data set is classed as ADME, organism-based. The conditions noted are these: in vivo. The method in brief: as §1
Data set [10] can be described thus: Metabolic stability in human liver microsomes. It is filed as ADME, Microsome. The conditions noted are these: read-out: Stability.
Data set [11] concerns the target T3, B1 bradykinin receptor (Homo sapiens, UniProt P46663).
T3 sequence (P46663 whole entry): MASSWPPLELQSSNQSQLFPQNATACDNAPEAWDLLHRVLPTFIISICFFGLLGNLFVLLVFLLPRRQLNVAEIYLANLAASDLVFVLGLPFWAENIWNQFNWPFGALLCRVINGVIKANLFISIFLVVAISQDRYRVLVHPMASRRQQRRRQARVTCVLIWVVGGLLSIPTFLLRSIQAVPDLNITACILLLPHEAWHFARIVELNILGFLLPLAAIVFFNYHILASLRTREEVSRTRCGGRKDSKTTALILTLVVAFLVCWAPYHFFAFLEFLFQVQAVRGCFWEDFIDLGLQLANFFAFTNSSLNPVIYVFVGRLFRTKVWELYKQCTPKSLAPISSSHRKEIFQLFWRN
In words: Antagonist activity at human bradykinin B1 receptor expressed in CHOD cells assessed as effect on DAK-induced calcium flux. The data set is classed as functional, cell-based.

Data set [12] deals with T3, B1 bradykinin receptor. In words: Displacement of [3H]DAK from human bradykinin B1 receptor expressed in CHOD cells. It is filed as cell-based. Background: In a radioligand displacement assay an active substance lowers the binding of a labelled ligand.
Data set [13] is described as follows: Oral bioavailability in Sprague-Dawley rat at 3 mg/kg, po. It is filed as ADME, organism-based. The following applies: in vivo.

What is called Ki is a dissociation constant, usually derived from enzyme kinetics or from competition with a known ligand. Read a low Ki as higher affinity. As a reminder, the half-life is the time needed for the level to fall by half in the phase considered. Lower therefore signals fast loss. The IC50 is the concentration at which inhibition is half-maximal. In general, bioavailability refers to the share of a dose that reaches the circulation, judged against a reference dose that is usually intravenous. High values mean much systemic uptake, low ones little systemic uptake. The clearance is the volume of plasma or blood freed of the substance per unit of time. With `O=C(C[C@@H](NS(=O)(=O)c1cccc(C(F)(F)F)c1)c1ccc(F)cc1)N[C@@H]1CCOc2cc(CN3CCCCC3)ccc21`, the Ki at B1 bradykinin receptor [1] is on record as 127 nM (antagonist). Besides, the Vd in [2] amounted to 4.64 L/kg. Moreover, the Activity result in the data set on Oryctolagus cuniculus [3] and with Oryctolagus cuniculus [4] was “Dose-dependent effect” in each case. In data set [5], this compound gave a half-life of 2.5 h. For the same compound, on B1 bradykinin receptor [6], the IC50 was 10.4 nM (antagonist). Further, the bioavailability in data set [7] came to 13%. In addition, the microsomal CLint in [8] was 216 µL/min/mg. This compound had a clearance in data set [9] of 24.8 mL/min/kg.
As for `COCCNCc1ccc2c(c1)OCC[C@H]2NC(=O)C[C@@H](NS(=O)(=O)c1cccc(C(F)(F)F)c1)c1ccc(F)cc1`, the values for the microsomal CLint in data set [10] and in data set [8] were 310 µL/min/mg and 265 µL/min/mg, respectively. Moreover, the Ki at B1 bradykinin receptor [1] is given as 208 nM (antagonist); on B1 bradykinin receptor [12] it was 14 nM (antagonist). Moreover, the Vd in [2] was 8.09 L/kg. Further, the IC50 on B1 bradykinin receptor [11] was 17.4 nM (antagonist); at B1 bradykinin receptor [6], 1680 nM (antagonist). The compound also had a half-life in [5] of 3.4 h. Also, the bioavailability in data set [7] is 49%. This compound also had a clearance in data set [9] of 39.4 mL/min/kg.
In the case of `O=C(C[C@@H](NS(=O)(=O)c1ccc2ccccc2c1)c1ccccc1)N[C@@H]1CCOc2cc(CN3CCCCC3)ccc21`, the microsomal CLint in data set [10] worked out at 688 µL/min/mg; in data set [8], 390 µL/min/mg. Besides, the bioavailability in [13] stood at 4%. Besides, the clearance in [9] was found to be 84.1 mL/min/kg.
Consider `CC(C)CNCc1ccc2c(c1)OCC[C@H]2NC(=O)C[C@@H](NS(=O)(=O)c1ccc2ccccc2c1)c1ccccc1`, for which the 50% inhibitory concentration (IC50) on B1 bradykinin receptor [11] was 10.5 nM (antagonist). Further, the Ki at B1 bradykinin receptor [12] is given as 5 nM (antagonist).
Turning to `O=C(C[C@@H](NS(=O)(=O)c1cccc(C(F)(F)F)c1)c1ccc(F)cc1)N[C@@H]1CCOc2cc(CN3CCCC3)ccc21`, the microsomal CLint amounted to 355 µL/min/mg in data set [10] and 158 µL/min/mg in [8]. Besides, the Ki on B1 bradykinin receptor [1] was 151 nM (antagonist); on B1 bradykinin receptor [12], 5.5 nM (antagonist). The Vd in data set [2] was determined as 13.7 L/kg. Besides, the IC50 at B1 bradykinin receptor [11] was 19.7 nM (antagonist); against B1 bradykinin receptor [6], 450 nM (antagonist). In data set [5], this compound showed a half-life of 3.8 h. This compound also displayed a bioavailability in data set [7] of 41%. In [9], the clearance was 51.3 mL/min/kg.
As for `CC(C)(C)NCc1ccc2c(c1)OCC[C@H]2NC(=O)C[C@@H](NS(=O)(=O)c1ccc2ccccc2c1)c1ccccc1`, the concentration for half-maximal inhibition (IC50) at B1 bradykinin receptor [11] is 17 nM (antagonist). Also, the Ki on B1 bradykinin receptor [12] is 5.4 nM (antagonist).
Take `Cc1c(Cl)cccc1S(=O)(=O)N[C@H](CC(=O)N[C@@H]1CCOc2cc(CNC(C)(C)C)ccc21)c1ccccc1`: the IC50 on B1 bradykinin receptor [11] is recorded as 207 nM (antagonist). On B1 bradykinin receptor [12], the Ki is listed as 40.6 nM (antagonist).
For `CC(C)(C)NCc1ccc2c(c1)OCC[C@H]2NC(=O)C[C@@H](NS(=O)(=O)c1ccc(Cl)cc1Cl)c1ccccc1`, on B1 bradykinin receptor [11], the IC50 was 255 nM (antagonist). Besides, at B1 bradykinin receptor [12], the Ki is recorded as 127 nM (antagonist).
Regarding `CN(C)Cc1ccc2c(c1)OCC[C@H]2NC(=O)C[C@@H](NS(=O)(=O)c1ccc2ccccc2c1)c1ccccc1`, on B1 bradykinin receptor [11], the IC50 is listed as 167 nM (antagonist). Also, the Ki at B1 bradykinin receptor [12] was 84.8 nM (antagonist).
`CC(C)(C)NCc1ccc2c(c1)OCC[C@H]2NC(=O)C[C@@H](NS(=O)(=O)c1ccc(C(C)(C)C)cc1)c1ccccc1`: on B1 bradykinin receptor [11], the IC50 is 60.9 nM (antagonist). Moreover, the Ki at B1 bradykinin receptor [12] is 24.8 nM (antagonist).
As for `COCCNCc1ccc2c(c1)OCC[C@H]2NC(=O)C[C@@H](NS(=O)(=O)c1ccc(Cl)c(Cl)c1)c1ccc(F)cc1`, on B1 bradykinin receptor [11], the IC50 is listed as 9.4 nM (antagonist). Besides, the Ki on B1 bradykinin receptor [12] is 6.7 nM (antagonist).
`CC(C)(C)NCc1ccc2c(c1)OCC[C@H]2NC(=O)C[C@@H](NS(=O)(=O)c1ccccc1C(F)(F)F)c1ccccc1`: the IC50 on B1 bradykinin receptor [11] is 2000 nM (antagonist). The Ki on B1 bradykinin receptor [12] is on record as 367 nM (antagonist).
On the same counts, the results for `O=C(C[C@@H](NS(=O)(=O)c1ccc2ccccc2c1)c1ccccc1)N[C@@H]1CCOc2cc(CNC3CCCCC3)ccc21` are 69.9 nM (antagonist) and 21.8 nM (antagonist).
`O=C(C[C@@H](NS(=O)(=O)c1ccc2ccccc2c1)c1ccccc1)N[C@@H]1CCOc2cc(CN3CCCC3)ccc21`: on B1 bradykinin receptor [11], the IC50 was 14.8 nM (antagonist). Moreover, at B1 bradykinin receptor [12], the Ki was 5.7 nM (antagonist).
On to `CC(C)(C)NCc1ccc2c(c1)OCC[C@H]2NC(=O)C[C@@H](NS(=O)(=O)c1cccc(C(F)(F)F)c1)c1ccc(C#N)cc1`, for which the IC50 on B1 bradykinin receptor [11] is listed as 566 nM (antagonist). Also, the Ki at B1 bradykinin receptor [12] is listed as 120 nM (antagonist).
As to `CC(C)NCc1ccc2c(c1)OCC[C@H]2NC(=O)C[C@@H](NS(=O)(=O)c1cccc(C(F)(F)F)c1)c1ccc(F)cc1`, the IC50 at B1 bradykinin receptor [11] is listed as 20.1 nM (antagonist). The Ki at B1 bradykinin receptor [12] is given as 4.7 nM (antagonist).
With `CC(C)CNCc1ccc2c(c1)OCC[C@H]2NC(=O)C[C@@H](NS(=O)(=O)c1cccc(C(F)(F)F)c1)c1ccc(F)cc1`, the IC50 on B1 bradykinin receptor [11] is listed as 14.8 nM (antagonist). Further, on B1 bradykinin receptor [12], the Ki is listed as 5.9 nM (antagonist).
